Source: ChEMBL document CHEMBL1123923, “Steroidal silicon side-chain analogues as potential antifertility agents” (1987)

Experiments:
[1] = molecular target: Estrogen receptor (Rattus norvegicus) (UniProt P06211+Q62986)
[2] = organism: Rattus norvegicus; test: Antifertility activity measured as minimum protective dose for prevention of pregnancy in rats; assay type: functional; design: unit not given here
Outline: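 Oral dosing in adult cycling female rats selected in the proestrous phase, 10 animals per dose, with treatment starting on the day of proestrus.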

[3] = organism: Rattus norvegicus; test: Separation of antifertility from estrogenic activity in rats was measured; assay type: functional

SMILES | Estrogenic potency [1] | Antifertility potency [2] | Separation [3]
C[C@]12CC[C@@H]3c4ccc(O)cc4CC[C@H]3[C@@H]1CC[C@@]2(O)/C=C/[Si](C)(C)C | 0.2 | 0 | 
CCC[Si](C)(C)C#C[C@]1(O)CC[C@H]2[C@@H]3CCc4cc(O)ccc4[C@H]3CC[C@@]21C | 22 | 300 | 14
CCC(C)[Si](C)(C)C#C[C@]1(O)CC[C@H]2[C@@H]3CCc4cc(O)ccc4[C@H]3CC[C@@]21C (some centres not stated) | 20 | 300 | 15
CC(Cl)[Si](C)(C)C#C[C@]1(O)CC[C@H]2[C@@H]3CCc4cc(O)ccc4[C@H]3CC[C@@]21C (some centres not stated) | 45 | 300 | 7
CC[Si](C#C[C@]1(O)CC[C@H]2[C@@H]3CCc4cc(O)ccc4[C@H]3CC[C@@]21C)(C#C[C@]1(O)CC[C@H]2[C@@H]3CCc4cc(O)ccc4[C@H]3CC[C@@]21C)CC | 8 | 0 | 
C[C@]12CC[C@@H]3c4ccc(O)cc4CC[C@H]3[C@@H]1CC[C@@]2(O)C#C[Si](C)(C)CCC#N | 37 | 300 | 8
CCCC[Si](C#C[C@]1(O)CC[C@H]2[C@@H]3CCc4cc(O)cc(C(C)=O)c4[C@H]3CC[C@@]21C)(CCCC)CCCC | 4 | 0 | 
C#C[Si](C#C[C@]1(O)CC[C@H]2[C@@H]3CCc4cc(O)ccc4[C@H]3CC[C@@]21C)(CC)CC | 37 | 600 | 16
CC(C)(C)[Si](C)(C)C#C[C@]1(O)CC[C@H]2[C@@H]3CCc4cc(O)ccc4[C@H]3CC[C@@]21C | 20 | 600 | 30
CC[Si](C#C[C@]1(OC(=O)n2ccnc2)CC[C@H]2[C@@H]3CCc4cc(OC)ccc4[C@H]3CC[C@@]21C)(CC)CC | 3 |  | 
C[C@]12CC[C@@H]3c4ccc(O)cc4CC[C@H]3[C@@H]1CC[C@@]2(O)C#C[Si](c1ccccc1)(c1ccccc1)c1ccccc1 | 0.5 | 0 | 
CCC[Si](C#C[C@]1(O)CC[C@H]2[C@@H]3CCc4cc(O)ccc4[C@H]3CC[C@@]21C)(CCC)CCC | 25 | 200 | 8
C#C[C@]1(O)CC[C@H]2[C@@H]3CCc4cc(O)ccc4[C@H]3CC[C@@]21C [ETHINYL ESTRADIOL] |  | 100 | 
C[C@]12CC[C@@H]3c4ccc(O)cc4CC[C@H]3[C@@H]1CC[C@@]2(O)C#C[Si](C)(CCl)CCl | 39 | 150 | 4
C[C@]12CC[C@@H]3c4ccc(O)cc4CC[C@H]3[C@@H]1CC[C@@]2(O)C#C[Si](C)(C)Cc1ccccc1 | 12 | 300 | 25
CCCC(=O)Oc1ccc2c(c1)CC[C@@H]1[C@@H]2CC[C@@]2(C)[C@H]1CC[C@]2(C#C[Si](CC)(CC)CC)OC(=O)CCC | 4 | 40 | 
CC[Si]1(C#C[C@]2(O)CC[C@H]3[C@@H]4CCc5cc(O)ccc5[C@H]4CC[C@@]32C)CCCCC1 | 85 | 200 | 2.4
CCCCCC[Si](C#C[C@]1(O)CC[C@H]2[C@@H]3CCc4cc(O)ccc4[C@H]3CC[C@@]21C)(CC)CC | 5.2 | 15 | 3
CC[Si](C#C[C@]1(O)CC[C@H]2[C@@H]3CCc4cc(OC(C)=O)ccc4[C@H]3CC[C@@]21C)(CC)CC | 34 | 600 | 
CC(C)[Si](C)(C)C#C[C@]1(O)CC[C@H]2[C@@H]3CCc4cc(O)ccc4[C@H]3CC[C@@]21C | 15 | 300 | 20
C[C@]12CC[C@@H]3c4ccc(O)cc4CC[C@H]3[C@@H]1CC[C@@]2(O)C#C[Si](C)(C)CCCCl | 25 | 200 | 8
C[C@]12CC[C@@H]3c4ccc(O)cc4CC[C@H]3[C@@H]1CC[C@@]2(O)C#C[Si](C)(C)CBr | 27 | 200 | 7.4
CC[Si](C#C[C@]1(O)CC[C@H]2[C@@H]3CCc4cc(O)ccc4[C@H]3CC[C@@]21C)(CC)C(C)(C)C | 31 | 300 | 10
CCC[Si](C#C[C@]1(O)CC[C@H]2[C@@H]3CCc4cc(O)ccc4[C@H]3CC[C@@]21C)(CC)CC | 39 | 300 | 8

SMILES | Estrogenic potency [1] | Antifertility potency [2] | Separation [3]
CCCC[Si](C#C[C@]1(O)CC[C@H]2[C@@H]3CCc4cc(O)ccc4[C@H]3CC[C@@]21C)(CCCC)CCCC | 2.5 | 0 | 
CC[Si]1(C#C[C@]2(O)CC[C@H]3[C@@H]4CCc5cc(O)ccc5[C@H]4CC[C@@]32C)CCCC1 | 120 | 500 | 4.2
C=CC[Si](C)(C)C#C[C@]1(O)CC[C@H]2[C@@H]3CCc4cc(O)ccc4[C@H]3CC[C@@]21C | 24 | 250 | 10
C[C@]12CC[C@@H]3c4ccc(O)cc4CC[C@H]3[C@@H]1CC[C@@]2(O)/C=C\[Si](C)(C)C | 0.5 | 5 | 10
C=CC[Si](C#C[C@]1(O)CC[C@H]2[C@@H]3CCc4cc(O)ccc4[C@H]3CC[C@@]21C)(CC)CC | 44 | 300 | 7
C=C([C@]1(O)CC[C@H]2[C@@H]3CCc4cc(O)ccc4[C@H]3CC[C@@]21C)[Si](C)(C)C | 0.4 | 2 | 5
C[C@]12CC[C@@H]3c4ccc(O)cc4CC[C@H]3[C@@H]1CC[C@@]2(O)C#C[Si](C)(C)CCl | 17 | 150 | 9
C[C@]12CC[C@@H]3c4ccc(O)cc4CC[C@H]3[C@@H]1CC[C@@]2(O)C#C[Si](C)(C)c1ccccc1 | 7 | 33 | 4.7
CCC[Si](C=C[C@]1(O)CC[C@H]2[C@@H]3CCc4cc(O)ccc4[C@H]3CC[C@@]21C)(CCC)CCC | 0.05 | 0 | 
CC[Si](/C=C\[C@]1(O)CC[C@H]2[C@@H]3CCc4cc(O)ccc4[C@H]3CC[C@@]21C)(CC)CC | 0.5 | 10 | 20
C[C@]12CC[C@@H]3c4ccc(O)cc4CC[C@H]3[C@@H]1CC[C@@]2(O)C#C[Si](C)(C)C(Cl)Cl | 18 | 300 | 17
CC[Si](/C=C/[C@]1(O)CC[C@H]2[C@@H]3CCc4cc(O)ccc4[C@H]3CC[C@@]21C)(CC)CC | 0.04 | 1.31 | 30
C=C([C@]1(O)CC[C@H]2[C@@H]3CCc4cc(O)ccc4[C@H]3CC[C@@]21C)[Si](CC)(CC)CC | 0.5 | 4 | 8
CC[Si](C)(C#C[C@]1(O)CC[C@H]2[C@@H]3CCc4cc(O)ccc4[C@H]3CC[C@@]21C)CC | 40 | 600 | 15
CC[Si](C#C[C@]1(O)CC[C@H]2[C@@H]3CCc4cc(O)ccc4[C@H]3CC[C@@]21C)(CC)C(C)C | 30 | 300 | 10
CC[Si](C#C[C@]1(O)CC[C@H]2[C@@H]3CCc4cc(O)ccc4[C@H]3CC[C@@]21C)(CC)CC | 37 | 600 | 16
CC[Si](C#C[C@]1(O)CC[C@H]2[C@@H]3CCc4cc(O)ccc4[C@H]3CC[C@@]21C)(CC)c1ccccc1 | 17 | 150 | 10
CC(C)(C)C#C[C@]1(O)CC[C@H]2[C@@H]3CCc4cc(O)ccc4[C@H]3CC[C@@]21C | 0.07 | 1 | 14
C[C@]12CC[C@@H]3c4ccc(O)cc4CC[C@H]3[C@@H]1CC[C@@]2(O)C#C[Si](C)(C)CCC(F)(F)F | 19 | 150 | 8
C=C[Si](C)(C#C[C@]1(O)CC[C@H]2[C@@H]3CCc4cc(O)ccc4[C@H]3CC[C@@]21C)CC (some centres not stated) | 28 | 300 | 11
CCCC(=O)Oc1ccc2c(c1)CC[C@@H]1[C@@H]2CC[C@@]2(C)[C@H]1CC[C@@]2(O)C#C[Si](CC)(CC)CC | 35 | 300 | 
C=C([C@]1(O)CC[C@H]2[C@@H]3CCc4cc(O)ccc4[C@H]3CC[C@@]21C)[Si](CCC)(CCC)CCC | 0.5 | 2 | 4
CC[Si](C#C[C@]1(O)CC[C@H]2[C@@H]3CCc4cc(OC5CCCC5)ccc4[C@H]3CC[C@@]21C)(CC)CC | 24 | 300 | 
